Laboratory results: ChEMBL document CHEMBL2434834, “Synthesis of pyrido[2,1-a]isoquinolin-4-ones and oxazino[2,3-a]isoquinolin-4-ones: new inhibitors of mitochondrial respiratory chain” (Eur J Med Chem, 2013)

experiment: Inhibition of NADH oxidase in beef heart sub-mitochondrial particles by UV-spectrophotometric analysis; design: species or system Bos taurus
Method in brief: (§1)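 Inverted beef-heart submitochondrial particles were made by extensive sonication of frozen-thawed mitochondria and stored at -70 °C at 28 mg/mL protein (Bradford). After incubation with inhibitor, particles were diluted to […] in 50 mM potassium phosphate pH 7.4 with 1 mM EDTA, at 22 °C with NADH. Aerobic NADH oxidation was followed at 340 nm (ε 6.22 mM⁻¹ cm⁻¹), with rates taken from the linear decrease at increasing inhibitor concentrations.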

IC50 [µM] | SMILES
8.23 | COc1cc2c(cc1OC)-c1cc(C)cc(=O)n1CC2
1.32 | COc1cc2c(cc1OC)C1(C)OC(c3ccccc3)=CC(=O)N1CC2 (stereo not given)
3.44 | Cc1cc2n(c(=O)c1)CCc1cc(O)c(O)cc1-2
1.39 | COc1cc2c(cc1OC)C1(Cc3ccccc3Br)OC(C)=CC(=O)N1CC2 (stereo not given)
12.5 | COc1cc2c(cc1OC)-c1cc(-c3ccco3)cc(=O)n1CC2
1.53 | COc1cc2c(cc1OC)C1(Cc3ccccc3)OC(C)=CC(=O)N1CC2 (stereo not given)
4.24 | COc1cc2c(cc1OC)-c1c(-c3ccccc3Br)c(C)cc(=O)n1CC2
0.9 | COc1cc2c(cc1OC)C1(C)OC(c3ccco3)=CC(=O)N1CC2 (stereo not given)
4.69 | COc1cc2c(cc1OC)-c1c(-c3ccccc3)c(C)cc(=O)n1CC2
1.36 | COc1cc2c(cc1OC)C1(C)OC(C)=CC(=O)N1CC2 (stereo not given)
> 30 | COc1cc2c(cc1OC)-c1cc(-c3ccccc3)cc(=O)n1CC2

SMILES | IC50 [µM]
C=C(C)[C@H]1Cc2c(ccc3c2O[C@@H]2COc4cc(OC)c(OC)cc4[C@@H]2C3=O)O1 [ROTENONE] | 0.0051

experiment: Inhibition of NADH oxidase in beef heart sub-mitochondrial particles after 5 mins; design: species or system Bos taurus; method in brief: as §1

IC50 [µM] | SMILES
2.5 | COc1cc(O)c2nc3n(c(=O)c2c1)-c1ccccc1C(=O)N1CCC[C@@H]31
13 | CC(C)Cc1cnc(CC(C)C)c(=O)[nH]1
1.5 | COc1ccc2nc3n(c(=O)c2c1)-c1ccccc1C(=O)N1CCC[C@@H]31
